Results on five compounds are retold here after ChEMBL document CHEMBL1155830, “Asymmetric synthesis of 2,3-dihydro-2-arylquinazolin-4-ones: methodology and application to a potent fluorescent tubulin inhibitor with anticancer activity” (J Med Chem, 2008).

The structures appear in SMILES notation.

Experiment [1] has as its system MDA-MB-435. As to the kind of experiment: Antiproliferative activity against human MDA-MB-435 cells after 72 hrs. The following applies: MDA-MB-435, 72 h. Type of experiment: functional. In outline:
(§1)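 HCT-116 cells were kept in McCoy's 5a with 1.5 mM L-glutamine and 5% FBS, and MDA-MB-435 cells in D-MEM with 1.5 mM L-glutamine and 5% FBS, both at 37 °C in humidified 5% CO2. Cells were seeded at 3200 per well, allowed to attach, and given vehicle or drug at 10 nM–3 µM (n = 8) for 72 h. Live cells were read by CellTiter 96 AQueous at 490 nm, and the 50% inhibitory value was taken from the dose–response curve.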

Experiment [2] relates to HCT-116. As to the kind of experiment: Antiproliferative activity against human HCT116 cells after 72 hrs. In kind it is functional. The following applies: HCT-116, 72 h. In outline:
as §1

Experiment [3] is described as follows: Inhibition of tubulin polymerization.
Experiment [4] is described as follows: Displacement of [3H]colchicine from tubulin at 5 uM. In general terms: Displacement assays read how much labelled ligand stays bound in the presence of the test substance.
Experiment [5] is described as follows: Displacement of [3H]colchicine from tubulin at 50 uM.

On to `Cc1ccccc1-c1ccc(C2NC(=O)c3cc([N+](=O)[O-])ccc3N2)cc1` (racemic), for which the GI50 in experiment [1] is 100 nM; in experiment [2] it was 300 nM. This compound had an IC50 in experiment [3] of 1700 nM. The inhibition worked out at 17% in experiment [4] and 51% in experiment [5].
Turning to `Cc1ccccc1-c1ccc([C@H]2NC(=O)c3cc([N+](=O)[O-])ccc3N2)cc1`, the concentration for 50% growth inhibition (GI50) in experiment [1] was determined as 1100 nM; in experiment [2] it was 930 nM. The IC50 in experiment [3] came out at 16000 nM. Also, the inhibition in experiment [4] turned out to be 2.1%; in experiment [5], 5.5%.
As for `Cc1ccccc1-c1ccc([C@@H]2NC(=O)c3cc([N+](=O)[O-])ccc3N2)cc1`, the figures for the GI50 in experiment [1] and in experiment [2] were 0.1 nM and 100 nM, respectively. In experiment [3], this compound showed an IC50 of 1100 nM. Moreover, the inhibition in experiment [4] turned out to be 28%; in experiment [5], 66%.
`COc1ccc(/C=C\c2cc(OC)c(OC)c(OC)c2)cc1O` registered an inhibition in experiment [4] of 99%.
Consider `CC(=O)O[C@H]1C(=O)[C@@]2(C)[C@H]([C@H](OC(=O)c3ccccc3)[C@]3(O)C[C@H](OC(=O)[C@H](O)[C@@H](NC(=O)c4ccccc4)c4ccccc4)C(C)=C1C3(C)C)[C@]1(OC(C)=O)CO[C@@H]1C[C@@H]2O` [PACLITAXEL], for which the GI50 in experiment [1] is 4 nM.

In general, GI50 refers to the concentration that inhibits growth by half. Read a high GI50 as lower sensitivity of the cells. One may read the IC50 as the concentration at which inhibition is half-maximal. Read a low IC50 as greater potency. Broadly, the inhibition is how much of the control response was suppressed. A lower inhibition goes with a weak effect.
